Data published in publication PMC3963460 (Synthesis, 2013).

Target: PKC rat-brain isozyme mixture
Assay: Protein kinase C isozyme mixture competitive binding assay with
Settings: read-out: Kd of (^3H)PDBu; measured under these assay conditions
Summary of the method: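 Rat-brain PKC isozyme mixture in Tris-HCl pH 7.4 buffer with KCl, CaCl2 and BSA, plus phosphatidylserine vesicles; (3H)PDBu added in DMSO. Triplicate vials incubated at 37 °C for 90 min, then 15 min on ice. Nonspecific binding from an unlabelled analogue at 5 μM assay concentration. Filtered through poly(ethyleneamine)-soaked filters, washed with ice-cold 20 mM Tris pH 7.4, scintillation-counted.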

CCCC(=O)OC1C(C)C2(O)C(C=C(CO)CC3(O)C(=O)C(C)=CC32)C2C(C)(C)C12OC(=O)CCC (stereo not shown) [(^3H)PDBu, (^3H)phorbol dibutyrate]
Kd: 1.55 nM
